Results reported in article PMC10975593 (ACS Omega, 2024).
Read-outs that look alike come from different tables or passages of the source.

Legend:
[1] = molecular target: PIK3CA E542 K/PIK3R1 (p110 α E542 K/p85 α) (Homo sapiens, UniProt P42336, E542K); assay: Kinase selectivity for OMS14; format: biochemical
MCF-7 cancer cell line = assay: MTT assay; format: cell-based; settings: Homo sapiens, MCF7, 72 h
Outline: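 A549 in DMEM and MCF-7 in RPMI, each with 10% heat-inactivated FBS, 1% penicillin/streptomycin and 2 mmol/L glutamine at 37 °C, 5% CO2. Seeded at 2000 (A549) or 10,000 (MCF-7) cells/well and attached 24 h. Then 72 h with test compound at varying concentrations. MTT (5 mg/mL stock) added for 4 h at 37 °C, formazan dissolved in DMSO, absorbance read at 450/540 nm. Triplicates in three separate experiments.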

[2] = molecular target: PIK3CD/PIK3R1 (p110 δ/p85 α) (Homo sapiens, UniProt O00329); assay: Kinase selectivity for OMS14; format: biochemical
PKN2 (PRK2) = PKN2 (PRK2) (Homo sapiens, UniProt Q16513); assay: Kinase selectivity for OMS14; format: biochemical
[3] = read-out: % of inhibition (mean)
[4] = read-out: % of inhibition, point 1
[5] = read-out: % of inhibition, point 2

Sequence of PKN2 (PRK2) (Q16513 whole entry): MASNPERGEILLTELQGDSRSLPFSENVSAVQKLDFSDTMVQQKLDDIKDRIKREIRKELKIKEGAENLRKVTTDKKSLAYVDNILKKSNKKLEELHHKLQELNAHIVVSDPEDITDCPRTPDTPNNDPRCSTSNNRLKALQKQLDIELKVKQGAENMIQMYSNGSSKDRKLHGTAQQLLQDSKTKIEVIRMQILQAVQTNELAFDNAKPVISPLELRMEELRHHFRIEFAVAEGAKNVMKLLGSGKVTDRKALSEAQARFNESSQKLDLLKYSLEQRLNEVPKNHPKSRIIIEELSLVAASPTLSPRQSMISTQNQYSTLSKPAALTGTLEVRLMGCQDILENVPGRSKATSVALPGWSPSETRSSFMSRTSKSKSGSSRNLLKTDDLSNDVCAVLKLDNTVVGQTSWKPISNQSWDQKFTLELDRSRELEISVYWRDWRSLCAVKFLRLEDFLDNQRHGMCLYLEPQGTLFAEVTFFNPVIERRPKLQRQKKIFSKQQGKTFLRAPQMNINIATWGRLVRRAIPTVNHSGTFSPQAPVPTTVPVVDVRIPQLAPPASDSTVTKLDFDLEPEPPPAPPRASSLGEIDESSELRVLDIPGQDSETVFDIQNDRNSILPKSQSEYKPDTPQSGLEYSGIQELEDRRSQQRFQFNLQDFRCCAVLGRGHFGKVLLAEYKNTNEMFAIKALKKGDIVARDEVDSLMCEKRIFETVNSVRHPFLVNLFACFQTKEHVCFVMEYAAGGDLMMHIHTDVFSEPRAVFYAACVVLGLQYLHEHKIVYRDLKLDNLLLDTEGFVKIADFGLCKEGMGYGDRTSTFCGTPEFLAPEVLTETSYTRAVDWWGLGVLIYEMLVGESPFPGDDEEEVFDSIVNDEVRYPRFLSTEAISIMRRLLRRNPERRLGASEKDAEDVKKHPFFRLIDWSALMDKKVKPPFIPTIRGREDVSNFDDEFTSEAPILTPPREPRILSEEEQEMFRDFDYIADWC
Sequence of PIK3CA E542 K/PIK3R1 (p110 α E542 K/p85 α) (P42336 whole entry E542K): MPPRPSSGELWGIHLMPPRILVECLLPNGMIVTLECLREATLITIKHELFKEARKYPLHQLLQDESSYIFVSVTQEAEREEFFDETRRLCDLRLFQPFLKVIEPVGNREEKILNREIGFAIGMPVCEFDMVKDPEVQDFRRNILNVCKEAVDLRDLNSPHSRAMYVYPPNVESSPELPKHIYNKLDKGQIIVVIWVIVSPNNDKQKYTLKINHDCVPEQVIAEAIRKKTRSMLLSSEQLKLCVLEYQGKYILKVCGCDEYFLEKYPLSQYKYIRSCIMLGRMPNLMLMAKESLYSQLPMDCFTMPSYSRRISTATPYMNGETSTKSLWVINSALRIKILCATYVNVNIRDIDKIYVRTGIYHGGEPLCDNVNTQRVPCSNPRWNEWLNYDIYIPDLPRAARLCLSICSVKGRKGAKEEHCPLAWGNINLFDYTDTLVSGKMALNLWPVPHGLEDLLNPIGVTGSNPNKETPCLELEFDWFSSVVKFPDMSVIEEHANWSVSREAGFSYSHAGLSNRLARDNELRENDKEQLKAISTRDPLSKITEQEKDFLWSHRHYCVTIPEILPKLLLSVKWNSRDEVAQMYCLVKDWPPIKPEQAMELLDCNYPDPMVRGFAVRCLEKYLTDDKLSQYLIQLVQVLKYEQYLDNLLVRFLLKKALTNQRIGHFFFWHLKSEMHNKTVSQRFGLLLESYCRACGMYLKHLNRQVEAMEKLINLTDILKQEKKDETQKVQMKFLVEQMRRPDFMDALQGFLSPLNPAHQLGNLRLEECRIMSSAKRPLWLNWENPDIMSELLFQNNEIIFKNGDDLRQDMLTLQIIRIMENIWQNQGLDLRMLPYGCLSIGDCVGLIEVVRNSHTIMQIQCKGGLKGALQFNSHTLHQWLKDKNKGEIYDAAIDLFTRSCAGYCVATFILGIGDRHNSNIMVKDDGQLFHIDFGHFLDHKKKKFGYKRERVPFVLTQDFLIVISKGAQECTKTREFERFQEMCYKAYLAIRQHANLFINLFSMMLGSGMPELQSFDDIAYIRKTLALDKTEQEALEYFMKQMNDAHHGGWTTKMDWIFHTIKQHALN
Sequence of PIK3CA E542 K/PIK3R1 (p110 α E542 K/p85 α) (P27986 whole entry partner): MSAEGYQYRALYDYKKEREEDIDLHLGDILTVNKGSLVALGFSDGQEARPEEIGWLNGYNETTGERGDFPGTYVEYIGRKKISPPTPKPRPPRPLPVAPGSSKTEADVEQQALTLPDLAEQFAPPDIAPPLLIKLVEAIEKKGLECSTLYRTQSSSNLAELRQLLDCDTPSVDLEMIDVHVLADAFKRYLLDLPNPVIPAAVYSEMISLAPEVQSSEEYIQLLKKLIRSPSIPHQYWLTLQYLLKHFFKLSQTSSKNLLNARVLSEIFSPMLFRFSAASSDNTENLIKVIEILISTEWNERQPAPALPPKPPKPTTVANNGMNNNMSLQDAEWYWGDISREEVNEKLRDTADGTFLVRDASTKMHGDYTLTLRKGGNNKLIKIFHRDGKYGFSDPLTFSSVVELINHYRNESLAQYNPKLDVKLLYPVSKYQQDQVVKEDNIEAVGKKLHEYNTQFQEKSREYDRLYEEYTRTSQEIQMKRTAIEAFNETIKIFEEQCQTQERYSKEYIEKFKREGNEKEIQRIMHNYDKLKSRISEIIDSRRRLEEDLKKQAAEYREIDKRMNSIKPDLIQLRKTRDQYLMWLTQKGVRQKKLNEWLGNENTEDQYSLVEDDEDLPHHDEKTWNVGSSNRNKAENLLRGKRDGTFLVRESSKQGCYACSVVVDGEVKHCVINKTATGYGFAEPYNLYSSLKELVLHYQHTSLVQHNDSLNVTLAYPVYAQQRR
Sequence of PIK3CD/PIK3R1 (p110 δ/p85 α) (O00329 whole entry): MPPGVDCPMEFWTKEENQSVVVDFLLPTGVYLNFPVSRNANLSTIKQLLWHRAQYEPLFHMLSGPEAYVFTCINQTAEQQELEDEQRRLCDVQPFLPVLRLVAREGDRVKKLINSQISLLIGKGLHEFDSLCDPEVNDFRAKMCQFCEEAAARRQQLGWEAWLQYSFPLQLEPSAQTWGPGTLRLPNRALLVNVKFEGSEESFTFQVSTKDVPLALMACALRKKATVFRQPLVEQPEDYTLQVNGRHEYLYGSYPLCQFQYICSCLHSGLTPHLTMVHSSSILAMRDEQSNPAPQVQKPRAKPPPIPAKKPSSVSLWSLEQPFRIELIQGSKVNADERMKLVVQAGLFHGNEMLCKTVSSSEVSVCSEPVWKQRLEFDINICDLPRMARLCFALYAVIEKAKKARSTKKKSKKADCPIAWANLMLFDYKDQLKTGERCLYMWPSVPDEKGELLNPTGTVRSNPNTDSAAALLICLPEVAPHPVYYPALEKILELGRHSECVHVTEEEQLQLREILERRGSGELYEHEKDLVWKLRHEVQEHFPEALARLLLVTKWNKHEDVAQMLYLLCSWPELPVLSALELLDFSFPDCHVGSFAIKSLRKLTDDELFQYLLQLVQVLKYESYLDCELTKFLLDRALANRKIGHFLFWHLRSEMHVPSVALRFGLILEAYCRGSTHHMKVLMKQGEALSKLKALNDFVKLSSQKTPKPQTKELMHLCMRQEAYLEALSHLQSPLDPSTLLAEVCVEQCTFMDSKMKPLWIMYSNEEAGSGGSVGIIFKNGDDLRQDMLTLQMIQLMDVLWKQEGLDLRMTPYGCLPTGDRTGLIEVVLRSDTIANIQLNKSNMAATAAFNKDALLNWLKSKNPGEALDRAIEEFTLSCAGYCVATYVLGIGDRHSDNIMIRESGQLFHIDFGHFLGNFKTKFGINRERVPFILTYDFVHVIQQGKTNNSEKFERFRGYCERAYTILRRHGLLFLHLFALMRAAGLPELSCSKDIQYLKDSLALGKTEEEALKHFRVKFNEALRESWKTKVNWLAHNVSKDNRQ
Sequence of PIK3CD/PIK3R1 (p110 δ/p85 α) (P27986 whole entry partner): as the sequence (P27986 whole entry partner) above

O=C(CN1CCN(CC(=O)Nc2nc3ccccc3s2)CC1)Nc1ccc([N+](=O)[O-])cc1 [OMS14, N-(benzo[d]thiazol-2-yl)-2-(4-(2-((4-nitrophenyl)amino)-2-oxoethyl)piperazin-1-yl)acetamide]
inhibition at 100 µM [1, 3]: 34% | inhibition at 100 µM [1, 4]: 33% | inhibition at 100 µM [1, 5]: 36% | IC50 (MCF-7 cancer cell line): 22.1 µM | inhibition at 100 µM [2, 3]: 65% | inhibition at 100 µM [2, 4]: 66% | inhibition at 100 µM [2, 5]: 64% | inhibition at 100 µM (PKN2 (PRK2); [3]): 10% | inhibition at 100 µM (PKN2 (PRK2); [4]): 11% | inhibition at 100 µM (PKN2 (PRK2); [5]): 8%
